Measured values taken from ChEMBL document CHEMBL1134785, “Synthesis and biological evaluation of prostaglandin-F alkylphosphinic acid derivatives as bone anabolic agents for the treatment of osteoporosis” (J Med Chem, 2001).

Experiments:
[1] = tested on: Rattus norvegicus; experiment: Bone Volume /Tissue Volume (%)measured using micro Computed Tomography(CT) after a dose of 6000 ug/kg in Vertebral Bone; assay type: functional
Summary of the method: (§1)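 Micro-CT of the fifth lumbar vertebra, measuring cancellous bone volume and architecture. Rats were 6 months old, OVX 60 days before treatment, then dosed daily for 60 days. Test-agent doses were 10–3000 µg/kg, given as a once-daily subcutaneous injection; 6 mg/kg/day was given to the positive-control group. Groups were compared with vehicle by ANOVA plus LSD test.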

[2] = tested on: Rattus norvegicus; experiment: Mineral surface/bone surface measured Histomorphometrically after a dose of 6000 ug/kg in proximal tibial metaphysis; assay type: functional
Summary of the method: (§2)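 Positive-control arm: rats ovariectomized at six months, then from day 60 given PGE2 at 6 mg/kg/day for 60 days. Labels were xylenol orange 90 mg/kg before treatment and calcein 10 mg/kg 14 and 4 days before sacrifice. The tibia was read by fluorescent-light histomorphometry; metaphysis region 1–4 mm distal to the growth plate junction.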

[3] = tested on: Rattus norvegicus; experiment: Bone Formation rate/bone measured Histomorphometrically after a dose of 6000 ug/kg in proximal tibial metaphysis; assay type: functional
Summary of the method: (§3)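 Proximal tibial metaphysis, 1 to 4 mm distal to the growth plate–metaphyseal junction, assessed by histomorphometry in 6-month-old female rats. Rats were ovariectomized (OVX) 60 days before dosing, then given daily injections for 60 days. Fluorochrome labels were xylenol orange 90 mg/kg before treatment and calcein 10 mg/kg at 14 and 4 days before sacrifice. Groups were compared with vehicle by ANOVA plus LSD test.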

[4] = tested on: Rattus norvegicus; experiment: Bone Formation rate/tissue vol measured Histomorphometrically after a does of 6000 ug/kg in proximal tibial metaphysis; assay type: functional; summary of the method: as §3
[5] = tested on: Rattus norvegicus; experiment: Bone Volume /Tissue Volume (%)measured Histomorphometrically after a dose of 6000 ug/kg in proximal tibial metaphysis; assay type: functional; summary of the method: as §3
[6] = tested on: Rattus norvegicus; experiment: Derived trabecular no measured using micro Computed Tomography(CT) after a dose of 6000 ug/kg in Vertebral Bone; assay type: functional, Trabecula; summary of the method: as §1
[7] = tested on: Rattus norvegicus; experiment: Derived trabecular thickness measured using micro Computed Tomography(CT) after a dose of 6000 ug/kg in Vertebral Bone; assay type: functional, Trabecula; summary of the method: as §1
[8] = tested on: Rattus norvegicus; experiment: Directly measured thickness measured using micro Computed Tomography(CT) after a dose of 6000 ug/kg in Vertebral Bone; assay type: functional; summary of the method: as §1
[9] = tested on: Rattus norvegicus; experiment: Connectivity density measured using micro Computed Tomography(CT) after a dose of 6000 ug/kg in Vertebral Bone; assay type: functional; summary of the method: as §1
[10] = tested on: Rattus norvegicus; experiment: Endosteal eroded surface measured Histomorphometrically after a dose of 6000 ug/kg in Tibial Diaphysis; assay type: functional
Summary of the method: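 Tibial histomorphometry in 6-month-old rats, OVX 60 days before treatment, then daily injection for 60 days. Vehicle was acetate-buffered saline with methylcellulose and polyoxyethylenesorbitan monooleate. Rats received xylenol orange 90 mg/kg before treatment and calcein 10 mg/kg at 14 and 4 days pre-sacrifice. Rats were killed by cardiac puncture under ketamine/xylazine. Groups were compared with vehicle by ANOVA plus LSD test.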

[11] = tested on: Rattus norvegicus; experiment: Mineralizing apposition measured Histomorphometrically after a dose of 6000 ug/kg in […]; assay type: functional
[12] = tested on: Rattus norvegicus; experiment: Endosteal mineralizing surface measured Histomorphometrically after a does of 6000 ug/kg in Tibial Diaphysis; assay type: functional
[13] = tested on: Rattus norvegicus; experiment: Mineral apposition measured Histomorphometrically after a dose of 6000 ug/kg in proximal tibial metaphysis; assay type: functional; summary of the method: as §2
[14] = tested on: Rattus norvegicus; experiment: Marrow area measured Histomorphometrically after a dose of 6000 ug/kg in Tibial Diaphysis; assay type: functional
[15] = tested on: Rattus norvegicus; experiment: Periosteal mineralizing surface measured Histomorphometrically after a does of 6000 ug/kg in Tibial Diaphysis; assay type: functional
Summary of the method: (§4)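 A positive-control group of ovariectomized rats was injected daily at 6 mg/kg/day for 60 days, starting 60 days after surgery. Xylenol orange (90 mg/kg) was given before treatment and calcein (10 mg/kg) 14 and 4 days before sacrifice. Tibiae were read by fluorescent-light histomorphometry.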

[16] = tested on: Rattus norvegicus; experiment: Trabecular no measured Histomorphometrically after a dose of 6000 ug/kg in proximal tibial metaphysis; assay type: functional, Trabecula
Summary of the method: (§5)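 A positive-control group of ovariectomized rats was injected daily at 6 mg/kg/day for 60 days, beginning 60 days post-surgery. Fluorochrome labels were xylenol orange (90 mg/kg) before treatment and calcein (10 mg/kg) 14 and 4 days before sacrifice. Histomorphometry covered the proximal tibial metaphysis 1-4 mm below the growth plate-metaphyseal junction.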

[17] = tested on: Rattus norvegicus; experiment: Trabecular thickness measured Histomorphometrically after a dose of 6000 ug/kg in proximal tibial metaphysis; assay type: functional, Trabecula; summary of the method: as §5
[18] = tested on: Rattus norvegicus; experiment: Tissue area measured Histomorphometrically after a dose of 6000 ug/kg in Tibial Diaphysis; assay type: functional; summary of the method: as §4

CCCCC[C@H](O)/C=C/[C@H]1[C@H](O)CC(=O)[C@@H]1C/C=C\CCCC(=O)O [DINOPROSTONE]
Activity [1]: 43.79% | Activity [2]: 36.23% | Activity [3]: 394.7% | Activity [4]: 45.62% | Activity [5]: 11.65% | Derived trabecular number [6]: 4.6 1/mm | Derived trabecular thickness [7]: 95.1 µm | Directly measured thickness [8]: 149 µm | Connectivity density [9]: 47.81 mm**-3 | Endosteal eroded surface [10]: 0.79% | Mineralizing apposition rate [11]: 1.33 µm/day | Endosteal mineralizing surface [12]: 61.22% | Mineral apposition rate [13]: 1.19 µm/day | Marrow area [14]: 0.76 mm | Periosteal mineralizing surface [15]: 58.37% | Trabecular no. [16]: 1.76 | Trabecular thickness [17]: 66.14 | Tissue area [18]: 5.22 mm
